Assay results: ChEMBL document CHEMBL1133117, “S-Acyl-2-thioethyl aryl phosphotriester derivatives as mononucleotide prodrugs” (J Med Chem, 2000)

Assays:
[1] = system: CCRF-CEM; assay: Tested for anti-HIV -1 Activity in CEM/TK- cell culture; assay type: functional, cell-based; details: Homo sapiens
In short: (§1)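 HIV-1 replication assayed in human T4 lymphoblastoid CEM-SS or MT-4 cells, or thymidine kinase-deficient CEM (CEM/TK−) cells. EC50 is the concentration that inhibits HIV-1 replication by 50%. Values are averages of at least three separate experiments, with variation below ±10%.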

[2] = system: CCRF-CEM; assay: Tested for cytotoxic concentration in CEM-SS cell culture; assay type: functional; details: Homo sapiens
In short: (§2)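 Viability of uninfected CEM-SS, MT-4 or CEM/TK− cells measured. CC50 is the concentration that reduces viability by 50%. Values are averages of at least three separate experiments, with variation below ±10%.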

[3] = system: CCRF-CEM; assay: Tested for cytotoxic concentration in CEM/TK- cell culture; assay type: functional; details: Homo sapiens; in short: as §2
[4] = Partition coefficient (logP); assay type: physicochemical; details: octanol/water
In short: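 Apparent partition coefficient (log Papp) measured as distribution between 1-octanol and potassium phosphate buffer (0.02 M, pH 7.2) by an adapted shake-flask method.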

[5] = system: MT4; assay: Tested for cytotoxic concentration in MT-4 cell culture; assay type: functional; details: Homo sapiens; in short: as §2
[6] = system: CCRF-CEM; assay: Tested for anti-HIV -1 Activity in CEM-SS cell culture; assay type: functional, cell-based; details: Homo sapiens; in short: as §1
[7] = system: MT4; assay: Tested for cytotoxic activity in MT-4 cell culture; assay type: functional; details: Homo sapiens; in short: as §2
[8] = system: CCRF-CEM; assay: Tested for cytotoxic activity in CEM/TK- cell culture; assay type: functional; details: Homo sapiens; in short: as §2
[9] = system: CCRF-CEM; assay: Tested for anti-HIV -1 activity in CEM-SS cell culture; assay type: functional, cell-based; details: Homo sapiens; in short: as §1
[10] = system: CCRF-CEM; assay: Tested for cytotoxic activity in CEM-SS cell culture; assay type: functional; details: Homo sapiens; in short: as §2
[11] = system: CCRF-CEM; assay: Tested for anti-HIV -1 activity in CEM/TK- cell culture; assay type: functional, cell-based; details: Homo sapiens; in short: as §1
[12] = system: MT4; assay: Tested for anti-HIV -1 activity in MT-4 cell culture; assay type: functional, cell-based; details: Homo sapiens; in short: as §1
[13] = system: CCRF-CEM; assay: Tested for cytotoxic concentration in CEM-SS cell culture,(Human); assay type: functional; in short: as §2
[14] = system: MT4; assay: Tested for cytotoxic concentration in MT-4 cell culture,(Human); assay type: functional; in short: as §2
[15] = system: MT4; assay: Tested for anti-HIV -1 Activity in MT-4 cell culture,(Human); assay type: functional, cell-based; in short: as §1
[16] = system: CCRF-CEM; assay: Tested for cytotoxic concentration in CEM/TK- cell culture,(Human); assay type: functional; in short: as §2
[17] = system: CCRF-CEM; assay: Tested for anti-HIV -1 Activity in CEM/TK- cell culture,(Human); assay type: functional, cell-based; in short: as §1
[18] = system: CCRF-CEM; assay: Tested for anti-HIV -1 Activity in CEM-SS cell culture,(Human); assay type: functional, cell-based; in short: as §1
[19] = system: MT4; assay: Tested for anti-HIV -1 Activity in MT-4 cell culture; assay type: functional, cell-based; details: Homo sapiens; in short: as §1

SMILES	EC50 [1]	CC50 [2]	CC50 [3]	logP ([4]; read-out: logP)	CC50 [5]	EC50 [6]	EC50 [19]	other results
Cc1cn(C2CC(N=[N+]=[N-])C(COP(=O)(OCCSC(=O)C(C)(C)C)OCCSC(=O)C(C)(C)C)O2)c(=O)[nH]c1=O (centres undefined)	450 nM	> 10000 nM	> 10000 nM	3.73	> 10000 nM	15 nM	–	–
COC(=O)[C@@H](N)Cc1ccc(OP(=O)(OCCSC(=O)C(C)(C)C)OCC2OC(n3cc(C)c(=O)[nH]c3=O)CC2N=[N+]=[N-])cc1 (some centres undefined)	–	–	–	–	–	–	–	CC50 [7]: > 10000 nM; CC50 [8]: > 100000 nM; logP [4]: 2.25; EC50 [9]: 2 nM; CC50 [10]: > 100000 nM; EC50 [11]: 1800 nM; EC50 [12]: 37 nM
Cc1cn(C2CC(N=[N+]=[N-])C(COP(=O)(OCCSC(=O)C(C)(C)C)Oc3ccc(C[C@H](N)C(=O)O)cc3)O2)c(=O)[nH]c1=O (some centres undefined)	–	–	–	0.24	–	–	–	CC50 [13]: > 100000 nM; CC50 [14]: > 10000 nM; EC50 [15]: 75 nM; CC50 [16]: > 100000 nM; EC50 [17]: 29000 nM; EC50 [18]: 6 nM
Cc1cn(C2CC(N=[N+]=[N-])C(COP(=O)(OCCSC(=O)C(C)(C)C)Oc3ccc(C[C@H](NC(=O)OC(C)(C)C)C(=O)OC(C)(C)C)cc3)O2)c(=O)[nH]c1=O (some centres undefined)	900 nM	> 1000 nM	> 1000 nM	4.29	> 1000 nM	34 nM	250 nM	–
COC(=O)[C@H](Cc1ccc(OP(=O)(OCCSC(=O)C(C)(C)C)OCC2OC(n3cc(C)c(=O)[nH]c3=O)CC2N=[N+]=[N-])cc1)NC(=O)OC(C)(C)C (some centres undefined)	2300 nM	> 10000 nM	> 10000 nM	3.48	> 10000 nM	1 nM	33 nM	–
Cc1cn([C@H]2C[C@H](N=[N+]=[N-])[C@@H](COP(=O)(OCCSC(=O)C(C)(C)C)Oc3ccccc3)O2)c(=O)[nH]c1=O (some centres undefined)	–	–	–	–	–	–	–	logP [4]: 3.46; CC50 [14]: > 10000 nM; EC50 [15]: 70 nM; CC50 [16]: > 10000 nM; EC50 [17]: 3500 nM; EC50 [18]: 2 nM
Cc1cn([C@H]2C[C@H](N=[N+]=[N-])[C@@H](CO)O2)c(=O)[nH]c1=O [ZIDOVUDINE]	> 100000 nM	> 1000 nM	> 100000 nM	0.06	> 1000 nM	3 nM	15 nM	–
Cc1cn(C2CC(N=[N+]=[N-])C(COP(=O)(OCCSC(=O)C(C)(C)C)Oc3ccc(C[C@H](N)C(=O)OC(C)(C)C)cc3)O2)c(=O)[nH]c1=O (some centres undefined)	2700 nM	> 10000 nM	> 10000 nM	2.9	> 10000 nM	4 nM	42 nM	–
